For data set [1], the system named is COS-7. The data set is described as follows: Induction of autophagy in african green monkey COS7 cells expressing EGFP-HDQ74/m-calpain assessed as decrease in EGFP-HDQ74 aggregation at 500 uM after 48 hrs. The class given is functional, cell-based. The note with it: Chlorocebus aethiops.
In data set [2] the test system is COS-7. The experiment in a line: Inhibition of Gsalpha in african green monkey COS7 cells expressing EGFP-HDQ74/m-calpain assessed as increase in LC3-2 level by autophagy induction assay. The class given is functional, cell-based. The note with it: Chlorocebus aethiops.
The test system of data set [3] is PC-12. The experiment in a line: Induction of autophagy in rat stable inducible PC12 cells expressing A53T alpha-synuclein assessed as A53T alpha-synuclein clearance at 500 uM after 24 hrs by densitometric analysis. The class given is functional, cell-based. The essentials: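 Inducible PC12 A53T α-synuclein (HA) cells induced with 1 μg/ml doxycycline for 48 h. Doxycycline then removed for 24 h with compound or DMSO. Remaining protein measured by anti-HA immunoblot, densitometry relative to actin.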

Data set [4] has as its system SK-N-SH. The data set is described as follows: Induction of autophagy in human SK-N-SH cells expressing EGFP-HDQ74 assessed as reduction in EGFP-HDQ74 aggregation at 500 uM after 48 hrs by densitometric analysis. The class given is functional, cell-based.
In data set [5] the test system is SK-N-MC. The experiment in a line: Cytotoxicity against human SK-N-MC cells expressing EGFP-HDQ74 at 1 uM after 48 hrs. Type of data set: cell-based.
Data set [6] deals with SK-N-SH (Homo sapiens). The data set is described as follows: Induction of autophagy in human SK-N-SH cells expressing EGFP-HDQ74 assessed as reduction in EGFP-HDQ74 aggregation at 1 uM after 48 hrs by densitometric analysis.
Data set [7] is filed under the species Danio rerio. The experiment in a line: Protection of neurodegeneration in zebrafish Huntington's disease model expressing EGFP-tagged huntingtin exon with EGFP-HDQ71 in rod photoreceptor assessed as loss of rhodopsin expression at 3 uM.
The species named for data set [8] is Danio rerio. The experiment in a line: Protection of neurodegeneration in zebrafish Huntington's disease model expressing EGFP-tagged huntingtin exon with EGFP-HDQ71 in rod photoreceptor assessed as decrease in […] aggregation at 3 uM.
Data set [9] is filed under the species Danio rerio. The data set is described as follows: Protection of neurodegeneration in zebrafish Huntington's disease model expressing EGFP-tagged huntingtin exon with EGFP-HDQ71 in rod photoreceptor assessed as decrease in […] aggregation at 3 uM. Type of data set: functional, organism-based. The method in brief:
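Transgenic zebrafish larvae raised in PTU to 3 d.p.f., then dark-reared 3–9 d.p.f. with drug in E3 medium (pH 7.2), refreshed daily. Fixed fish were cryosectioned at 12 μm and aggregates counted over 96 μm of the central eye. Means from 10 fish per group; ANOVA with Dunnett's test.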

Data set [10] is filed under the species Danio rerio. The experiment in a line: Protection of neurodegeneration in zebrafish Huntington's disease model expressing EGFP-tagged huntingtin exon with EGFP-HDQ71 in rod photoreceptor assessed as induction of rhodopsin expression at 3 uM. The class given is functional, organism-based. The essentials:
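Zebrafish larvae dark-reared 3–9 d.p.f. with drug in E3, refreshed daily, then lysed in RIPA/DTT. Western blot with anti-rhodopsin (Zpr3, 1:1000), anti-Zpr1 and anti-EGFP antibodies; ECL detection.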

The species entered for data set [11] is Mus musculus. The data set is described as follows: Induction of autophagy in Atg deficient mouse […] expressing EGFP-HDQ74 at 1 uM after 48 hrs. The class given is functional.
Data set [12] deals with SK-N-MC. The data set is described as follows: Induction of autophagy in Atg positive human SK-N-MC cells expressing EGFP-HDQ74 at 1 uM after 48 hrs. The class given is functional, cell-based.
Data set [13] has as its system SK-N-SH. The data set is described as follows: Induction of autophagy in human SK-N-SH cells expressing EGFP-HDQ74/m-calpain assessed as inhibition of EGFP-HDQ74 aggregation at 1 uM after 48 hrs. The class given is functional, cell-based.
Data set [14] has as its system COS-7. The data set is described as follows: Induction of autophagy in african green monkey COS7 cells expressing PLC-epsilon assessed as calpain activation at 2.5 uM after 30 mins by immunoblotting analysis. The note with it: Chlorocebus aethiops. The class given is functional, cell-based. The method in brief:
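Calpain activation in COS-7 after 30 min exposure, alongside 2.5 μM thapsigargin where applied; immunoblot of the active calpain small subunit.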
Background: Immunoblotting shows a protein as a band on a membrane.

Data set [15] relates to COS-7. The data set is described as follows: Induction of autophagy in african green monkey COS7 cells expressing EGFP-HDQ74 assessed as huntingtin mutant aggregation at 10 uM after 48 hrs. Type of data set: functional, cell-based. To be noted: Chlorocebus aethiops. The method in brief:
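COS-7 cells seeded at 1×10⁵/well for 24 h, then transfected with pEGFP-HDQ74 (1.5 μg/well) using LipofectAMINE for 4 h. Compound added, and cells fixed at 48 h and mounted in DAPI. About 200 EGFP-positive cells per sample were scored for presence of aggregates by a blinded observer. Triplicate, at least twice.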

Each structure is given as a SMILES string. Activity calls are given as the source filed them. The rule behind the calls is not given here.

With `O=C(Nc1cc(C(=O)Nc2ccc(S(=O)(=O)O)cc2S(=O)(=O)O)cc(C(=O)Nc2ccc(S(=O)(=O)O)cc2S(=O)(=O)O)c1)Nc1cc(C(=O)Nc2ccc(S(=O)(=O)O)cc2S(=O)(=O)O)cc(C(=O)Nc2ccc(S(=O)(=O)O)cc2S(=O)(=O)O)c1`, the outcome in data set [1] and in [2] was Active.

For the molecule `CCCC(=O)Nc1ncnc2c1ncn2[C@@H]1O[C@@H]2COP(=O)(O)O[C@H]2[C@H]1OC(=O)CCC`, the result in data set [3] and in data set [4] was inactive.

As to `COCCOC(=O)C1=C(C)NC(C)=C(C(=O)OC(C)C)C1c1cccc([N+](=O)[O-])c1` (stereo not drawn) [NIMODIPINE], in data set [5], the Activity result is listed as “Non-toxic”. For the same molecule, the result in data set [6] was Active.

In the case of `CCOC(=O)C1=C(C)NC(C)=C(C(=O)OC)C1c1cccc([N+](=O)[O-])c1` (stereo not drawn) [NITRENDIPINE], the Activity result in [5] was “Non-toxic”. For the same molecule, the result in data set [6] was Active.

Take `CCCC(CCC)C(=O)O` [VALPROIC ACID]: the Activity entry in data set [5] is recorded as “Non-toxic”. For the same molecule, the result in data set [6] and in [8] was Active. Further, the result in data set [7] was inactive.

For `Clc1cccc(Cl)c1NC1=NCCN1`, the outcome in [9], in data set [10], in [12], in data set [6] and in data set [8] was Active. Also, the result in [11], in [13] and in data set [7] was inactive.

On to `O=C(Nc1ncnc2c1ncn2[C@@H]1O[C@@H]2COP(=O)(O)O[C@H]2[C@H]1O)c1ccccc1`, for which the outcome in [14] was Active.

As for `CO[C@@H]1[C@@H]2OP(=O)(O)OC[C@H]2O[C@H]1n1c(Sc2ccc(Cl)cc2)nc2c(N)ncnc21`, the result in data set [15] and in data set [14] was inactive.
